Each structure is given as a SMILES string. The source made the active and inactive calls. The calls are words filed in the database; no cut-off is given here.

For data set [1], the system named is Mus musculus. Kind of data set: Anticonvulsant activity in CF1 albino mouse assessed as inhibition of maximal electroshock-induced seizures at 300 mg/kg, ip after 4 hrs. In kind it is functional, organism-based. Details: dose 300 mg/kg. The gist of the method:
(§1)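 Test compounds suspended in 0.5% methylcellulose and given ip to adult male CF no. 1 albino mice (18-25 g) at 0.01 mL/g body weight before maximal electroshock challenge.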
(In the maximal electroshock model the usual endpoint is tonic extension of the hind limbs.)

In data set [2] the test system is Mus musculus. Kind of data set: Anticonvulsant activity in CF1 albino mouse assessed as inhibition of maximal electroshock-induced seizures at 100 mg/kg, ip after 0.5 hrs. In kind it is functional, organism-based. Details: dose 100 mg/kg. The essentials: as §1
Data set [3] relates to Rattus norvegicus. As to the kind of experiment: Anticonvulsant activity in Sprague-Dawley rat assessed as inhibition of maximal electroshock-induced seizures at 30 mg/kg, po after 30 mins.
Data set [4] relates to Mus musculus. Kind of data set: Anticonvulsant activity in CF1 albino mouse assessed as inhibition of maximal electroshock-induced seizures at 30 mg/kg, ip after 4 hrs. In kind it is functional, organism-based. Also on record: dose 30 mg/kg. The essentials: as §1
Data set [5] deals with Mus musculus. As to the kind of experiment: Anticonvulsant activity in CF1 albino mouse assessed as inhibition of maximal electroshock-induced seizures at 300 mg/kg, ip after 0.5 hrs. It is filed as functional, organism-based. Details: dose 300 mg/kg. The gist of the method: as §1
Data set [6] concerns Mus musculus. Kind of data set: Anticonvulsant activity in CF1 albino mouse assessed as inhibition of subcutaneous pentylenetetrazole-induced seizures at 100 mg/kg, ip after 0.5 hrs. It is filed as functional, organism-based. Also on record: dose 100 mg/kg. The gist of the method:
(§2)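 Adult male CF no. 1 albino mice (18-25 g) dosed ip with compound suspended in 0.5% methylcellulose (0.01 mL/g). Convulsant: pentylenetetrazol dissolved in 0.9% saline as a 0.85% solution for mice, given subcutaneously.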

The test system of data set [7] is Mus musculus. As to the kind of experiment: Neurotoxicity in CF1 albino mouse assessed as motor impairment at 300 mg/kg, ip after 4 hrs. The following applies: in vivo. In kind it is toxicity, organism-based. Details: dose 300 mg/kg, route intraperitoneal.
The test system of data set [8] is Mus musculus. As to the kind of experiment: Anticonvulsant activity in CF1 albino mouse assessed as inhibition of maximal electroshock-induced seizures at 100 mg/kg, ip after 4 hrs. In kind it is functional, organism-based. Also on record: dose 100 mg/kg. The essentials: as §1
Data set [9] concerns Rattus norvegicus. As to the kind of experiment: Anticonvulsant activity in Sprague-Dawley rat assessed as inhibition of maximal electroshock-induced seizures at 30 mg/kg, po after 1 hr.
For data set [10], the system named is Mus musculus. As to the kind of experiment: Anticonvulsant activity in CF1 albino mouse assessed as inhibition of subcutaneous pentylenetetrazole-induced seizures at 30 mg/kg, ip after 4 hrs. Also on record: dose 30 mg/kg. It is filed as functional, organism-based. The gist of the method:
as §2

Data set [11] relates to Mus musculus. Kind of data set: Neurotoxicity in CF1 albino mouse assessed as motor impairment at 300 mg/kg, ip after 0.5 hrs. In kind it is toxicity, organism-based. Also on record: dose 300 mg/kg, route intraperitoneal. The following applies: in vivo.
Data set [12] relates to Rattus norvegicus. Kind of data set: Anticonvulsant activity in Sprague-Dawley rat assessed as inhibition of maximal electroshock-induced seizures at 30 mg/kg, po after 4 hrs.
Data set [13] relates to Mus musculus. Kind of data set: Anticonvulsant activity in CF1 albino mouse assessed as inhibition of subcutaneous pentylenetetrazole-induced seizures at 300 mg/kg, ip after 0.5 hrs. It is filed as functional, organism-based. Also on record: dose 300 mg/kg. The essentials:
as §2

For data set [14], the system named is Mus musculus. As to the kind of experiment: Neurotoxicity in CF1 albino mouse assessed as motor impairment at 30 mg/kg, ip after 0.5 hrs. Details: dose 30 mg/kg, route intraperitoneal. It is filed as toxicity, organism-based. The following applies: in vivo.
Data set [15] relates to Rattus norvegicus. As to the kind of experiment: Anticonvulsant activity in Sprague-Dawley rat assessed as inhibition of maximal electroshock-induced seizures at 30 mg/kg, po after 2 hrs.
Data set [16] concerns Mus musculus. As to the kind of experiment: Anticonvulsant activity in CF1 albino mouse assessed as inhibition of subcutaneous pentylenetetrazole-induced seizures at 300 mg/kg, ip after 4 hrs. It is filed as functional, organism-based. Also on record: dose 300 mg/kg. The essentials: as §2
Data set [17] deals with Rattus norvegicus. As to the kind of experiment: Neurotoxicity in Sprague-Dawley rat assessed as motor impairment at 30 mg/kg, po after 0.25 to 4 hrs. Particulars: in vivo.
The subject of data set [18] is Mus musculus. Kind of data set: Anticonvulsant activity in CF1 albino mouse assessed as inhibition of subcutaneous pentylenetetrazole-induced seizures at 30 mg/kg, ip after 0.5 hrs. In kind it is functional, organism-based. Also on record: dose 30 mg/kg. The gist of the method: as §2
The test system of data set [19] is Mus musculus. As to the kind of experiment: Anticonvulsant activity in CF1 albino mouse assessed as inhibition of maximal electroshock-induced seizures at 30 mg/kg, ip after 0.5 hrs. It is filed as functional, organism-based. Also on record: dose 30 mg/kg. The gist of the method: as §1
Data set [20] relates to Mus musculus. As to the kind of experiment: Anticonvulsant activity in CF1 albino mouse assessed as inhibition of subcutaneous pentylenetetrazole-induced seizures at 100 mg/kg, ip after 4 hrs. In kind it is functional, organism-based. Also on record: dose 100 mg/kg. The essentials: as §2
Data set [21] deals with Mus musculus. Kind of data set: Neurotoxicity in CF1 albino mouse assessed as motor impairment at 100 mg/kg, ip after 4 hrs. In kind it is toxicity, organism-based. Also on record: dose 100 mg/kg, route intraperitoneal. Particulars: in vivo.
In data set [22] the test system is Mus musculus. Kind of data set: Neurotoxicity in CF1 albino mouse assessed as motor impairment at 30 mg/kg, ip after 4 hrs. Also on record: dose 30 mg/kg, route intraperitoneal. The following applies: in vivo. It is filed as toxicity, organism-based.
For data set [23], the system named is Mus musculus. Kind of data set: Neurotoxicity in CF1 albino mouse assessed as motor impairment at 100 mg/kg, ip after 0.5 hrs. It is filed as toxicity, organism-based. Particulars: in vivo. Details: dose 100 mg/kg, route intraperitoneal.
For data set [24], the system named is Rattus norvegicus. Kind of data set: Anticonvulsant activity in Sprague-Dawley rat assessed as inhibition of maximal electroshock-induced seizures at 30 mg/kg, po after 15 mins.

In the case of `CCCC(C(=O)Nc1ccc(S(N)(=O)=O)cc1)C(C)(C)C` (stereo unspecified), the result in the data set with Mus musculus [1], in the data set on Mus musculus [2], in the data set on Rattus norvegicus [3], in the data set on Mus musculus [4], with Mus musculus [5] and in the data set with Mus musculus [6] was inactive. In addition, the result in the data set with Mus musculus [8], in the data set with Rattus norvegicus [9], in the data set on Mus musculus [10], in the data set with Rattus norvegicus [12], with Mus musculus [13] and with Rattus norvegicus [15] was inactive. Further, the outcome in the data set on Mus musculus [16], in the data set on Mus musculus [18], in the data set on Mus musculus [19] and in the data set on Mus musculus [20] was inactive. Further, the Activity entry in the data set on Mus musculus [7], in the data set on Mus musculus [11], in the data set on Mus musculus [14], with Rattus norvegicus [17], in the data set with Mus musculus [21] and in the data set with Mus musculus [22] was “Non-toxic” each time. For the same compound, in the data set with Mus musculus [23], the Activity result is “Non-toxic”.

As for `CCC(C)C(C(=O)Nc1ccc(S(N)(=O)=O)cc1)C(C)C` (stereo unspecified), the result with Mus musculus [1], in the data set with Mus musculus [2], in the data set on Rattus norvegicus [3], in the data set with Mus musculus [4], with Rattus norvegicus [24] and with Mus musculus [5] was inactive. The outcome in the data set on Mus musculus [6], in the data set on Mus musculus [8], in the data set on Mus musculus [10], with Rattus norvegicus [12], with Mus musculus [13] and with Rattus norvegicus [15] was inactive. For the same compound, the outcome with Mus musculus [16], with Mus musculus [18], in the data set with Mus musculus [19] and in the data set with Mus musculus [20] was inactive. Also, the Activity entry in the data set with Mus musculus [7], in the data set on Mus musculus [11], with Mus musculus [14], with Rattus norvegicus [17], in the data set with Mus musculus [21] and in the data set on Mus musculus [22] was “Non-toxic” in each case. In addition, the Activity entry in the data set on Mus musculus [23] is reported as “Non-toxic”.

The values are drawn from ChEMBL document CHEMBL1155468, “Syntheses and evaluation of anticonvulsant profile and teratogenicity of novel amide derivatives of branched aliphatic carboxylic acids with 4-aminobenzensulfonamide” (J Med Chem, 2010).
